# ChEMBL document CHEMBL1144850, “Combretastatin dinitrogen-substituted stilbene analogues as tubulin-binding and vascular-disrupting agents” (J Nat Prod, 2008)
# What was measured:
# [1] = tested on: SF-268; assay: Cytotoxicity against human SF268 cells after 48 hrs by SRB assay; assay type: functional
# In short: (§1)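 Cells grown in RPMI1640 with 5% fetal bovine serum were seeded and incubated 24 h, then exposed to serial dilutions for 48 h. Plates were fixed with trichloroacetic acid, stained with sulforhodamine B and read by plate reader. GI50 is the concentration giving a 50% reduction in net protein increase, calculated from optical density data.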
# [2] = tested on: Mus musculus; assay: Reduction of blood flow to tumor in MHEC5-T xenografted SCID mouse at 100 mg/kg, ip after 24 hrs; assay type: functional; parameters: scale not given: the % may be the effect or the level left; details: route intraperitoneal
# In short: (§2)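 SCID mice bearing flank MHEC5-T tumours (cultured cells injected into right flank), dosed ip at 10 or 100 mg/kg once tumours reached 300 mm3 without necrosis. At 24 h, diluted fluorescent microbeads (1:6 in saline) injected iv via tail vein; mice killed 3 min later. 8 µm cryosections of tumour and normal organs imaged by fluorescence microscopy; three sections from three tumours per group; vehicle controls.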
# [3] = tested on: MCF7; assay: Cytotoxicity against human MCF7 cells after 48 hrs by SRB assay; assay type: functional; in short: as §1
# [4] = tested on: KM-20L2; assay: Cytotoxicity against human KM20L2 cells after 48 hrs by SRB assay; assay type: functional; in short: as §1
# [5] = tested on: BXPC-3; assay: Cytotoxicity against human BXPC3 cells after 48 hrs by SRB assay; assay type: functional; in short: as §1
# [6] = tested on: Mus musculus; assay: Reduction of blood flow to tumor in MHEC5-T xenografted SCID mouse at 10 mg/kg, ip after 24 hrs; assay type: functional; parameters: scale not given: the % may be the effect or the level left; details: route intraperitoneal; in short: as §2
# [7] = tested on: NCI-H460; assay: Cytotoxicity against human NCIH460 cells after 48 hrs by SRB assay; assay type: functional; in short: as §1
# [8] = tested on: P388; assay: Growth inhibition of mouse P388 cells; assay type: functional; details: read-out: ED50 (the source's name)
# [9] = tested on: DU-145; assay: Cytotoxicity against human DU145 cells after 48 hrs by SRB assay; assay type: functional; in short: as §1
# [10] = Cytotoxicity against mouse MHEC5-T cells after 5 days by MTT assay; assay type: functional, cell-based; details: 120 h
# In short: (§3)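 Mouse heart endothelioma MHEC5-T cells exposed to serial dilutions of compound; viability read by MTT reduction after incubation at 37 °C for 1 h or 5 days exposure. IC50 = concentration reducing viability by 50% versus untreated control.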
# [11] = Inhibition of calf tubulin polymerization; parameters: species or system Bos taurus
# In short: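 Tubulin purified from calf brain; polymerization followed turbidimetrically at 350 nm. IC50 obtained from the data by nonlinear regression.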
# [12] = Cytotoxicity against mouse MHEC5-T cells after 1 hr by MTT assay; assay type: functional, cell-based; in short: as §3
Structure (SMILES),"GI50 ([1]; Homo sapiens, SF-268, 48 h) [µM]",Activity [2] [%],"GI50 ([3]; Homo sapiens, MCF7, 48 h) [µM]","GI50 ([4]; Homo sapiens, KM-20L2, 48 h) [µM]","GI50 ([5]; Homo sapiens, BXPC-3, 48 h) [µM]",Activity [6] [%],"GI50 ([7]; Homo sapiens, NCI-H460, 48 h) [µM]",EC50 [8] [µM],"GI50 ([9]; Homo sapiens, DU-145, 48 h) [µM]",IC50 [10] [µM],IC50 [11] [µM],GI50 [1] [µM],GI50 [3] [µM],GI50 [4] [µM],IC50 [12] [µM],GI50 [5] [µM],GI50 [7] [µM],GI50 [9] [µM]
COc1cc(/C=C\c2cc(N)c(OC)c(N)c2)cc(OC)c1OC,1.5,4.6,1.5,1.1,1.5,3.1,2.4,5.2,2.1,,,,,,,,,
COc1cc(N)c(/C=C\c2cc(OC)c(OC)c(OC)c2)cc1[N+](=O)[O-],,0,,,,0,,,,> 1.4,31,2.6,2.6,3.5,37.7,3.2,3.6,3.6
COc1cc(/C=C/c2cc([N+](=O)[O-])c(OC)c([N+](=O)[O-])c2)cc(OC)c1OC,> 10,,> 10,> 10,> 10,,> 10,,> 10,,> 40,,,,,,,
COc1ccc(/C=C\c2cc(OC)c(OC)c(OC)c2)cc1OP(=O)([O-])[O-].[Na+].[Na+] [FOSBRETABULIN DISODIUM],,88,,,,10,,0.0004,,0.002,,,,,0.8,,,
COc1cc([N+](=O)[O-])c(/C=C/c2cc(OC)c(OC)c(OC)c2)cc1[N+](=O)[O-],1.7,,2.5,> 10,> 10,,> 10,,> 10,,> 40,,,,,,,
COc1cc(/C=C\c2cc([N+](=O)[O-])c(OC)c([N+](=O)[O-])c2)cc(OC)c1OC,0.68,,0.41,0.52,0.79,,0.37,,0.26,,7.4,,,,,,,
COc1cc(/C=C\c2ccc(OC)c([N+](=O)[O-])c2[N+](=O)[O-])cc(OC)c1OC,2.5,,2.3,0.33,2.1,,0.37,,0.2,,> 40,,,,,,,
COc1ccc(/C=C\c2cc(OC)c(OC)c(OC)c2)cc1O [COMBRETASTATIN A4],,,,0.34,0.39,,0.0006,,0.0008,,,,,,,,,
COc1ccc(/C=C\c2cc(OC)c(OC)c(OC)c2)c(O)c1O [COMBRETASTATIN A-1],,,,0.061,4.4,,0.74,,0.17,,1.9,,,,,,,
COc1ccc(/C=C\c2cc(OC)c(OC)c(OC)c2)c(N)c1N [listing 1 of 2 here],0.011,,0.011,0.019,0.014,,0.009,,0.012,,1.8,,,,,,,
COc1cc(N)c(/C=C\c2cc(OC)c(OC)c(OC)c2)cc1[N+](=O)[O-].Cl,,13.7,1.5,,,0,4.3,6.6,3.5,,,1.2,,0.98,,1.2,,
COc1cc(/C=C/c2ccc(OC)c([N+](=O)[O-])c2[N+](=O)[O-])cc(OC)c1OC,> 10,,> 10,> 10,> 10,,> 10,,> 10,,> 40,,,,,,,
COc1cc(/C=C\c2cc(NC(=O)[C@@H](N)CO)c(OC)c(NC(=O)[C@@H](N)CO)c2)cc(OC)c1OC,,,,,,,,,,,> 40,,,,,,,
COc1ccc(/C=C\c2cc(OC)c(OC)c(OC)c2)c(N)c1N [listing 2 of 2 here],,,,,,40,,,,0.0043,2.8,0.0083,0.0062,0.025,2.4,0.0079,0.018,0.018
COc1cc(N)c(/C=C\c2cc(OC)c(OC)c(OC)c2)cc1N,0.55,,0.61,0.44,1,,0.38,,0.33,,14.1,,,,,,,
COc1cc(/C=C\c2ccc(OC)c(OP(=O)([O-])[O-])c2OP(=O)([O-])[O-])cc(OC)c1OC.[Na+].[Na+].[Na+].[Na+],,99,,,,70,,< 0.01,,0.0046,,,,,3.2,,,
COc1cc([N+](=O)[O-])c(/C=C\c2cc(OC)c(OC)c(OC)c2)cc1N,2.8,,2.6,3.5,2.7,,2.5,,3.3,,> 40,,,,,,,
COc1cc([N+](=O)[O-])c(/C=C\c2cc(OC)c(OC)c(OC)c2)cc1[N+](=O)[O-],2.8,,2.3,4.6,3.6,,3.5,,5.5,,> 40,,,,,,,
COc1cc(/C=C\c2cc(N)c(OC)c(N)c2)cc(OC)c1OC.Cl.Cl,,6,,,,0,,,,> 1.4,> 40,,,,> 44.8,,,
